Reference: ChEMBL document CHEMBL1147646, “Novel benzofuran derivatives for PET imaging of beta-amyloid plaques in Alzheimer's disease brains” (J Med Chem, 2006)
The source made the active and inactive calls. The calls are words filed in the database; no cut-off is given here.

Key:
[1] = target: T1, Amyloid-beta precursor protein (Homo sapiens, UniProt P05067); test: Displacement of [125I]IMPY from beta amyloid in human corpse AD brain
[2] = target: T1, Amyloid-beta precursor protein; test: Ability for neuropathological staining of amyloid plaque in human corpse AD brain temporal cortex; assay type: functional, tissue-based
Outline: (§1)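 Postmortem temporal cortex from two AD cases, 5 µm paraffin serial sections deparaffinized in xylene/ethanol, washed in water then PBS, immersed in compound solution at various concentrations (50% ethanol in PBS above 0.5 mM), PBS wash 15 min, mounted; viewed by fluorescence microscopy (G-filter); serial sections immunostained for Aβ and tau with DAB.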

[3] = target: T1, Amyloid-beta precursor protein; test: Labelling of accumulated amyloid plaque in Tg2576 transgenic mouse brain hippocampus expressing human APP after 30 mins; assay type: functional, tissue-based; details: tested as the 11C-labelled form
[4] = target: T1, Amyloid-beta precursor protein; test: Labelling of accumulated amyloid plaque in Tg2576 transgenic mouse brain cerebral cortex expressing human APP after 30 mins; assay type: functional, tissue-based; details: tested as the 11C-labelled form
[5] = target: T1, Amyloid-beta precursor protein; test: Ability for neuropathological staining of cerebrovascular amyloid plaque in human corpse AD brain; assay type: functional; outline: as §1
[6] = target: Microtubule-associated protein tau (Homo sapiens) (UniProt P10636); test: Ability for neuropathological staining of neurofibrillary tangles in human corpse AD brain temporal cortex
Chain of Microtubule-associated protein tau (Homo sapiens) (P10636 whole entry, looked up): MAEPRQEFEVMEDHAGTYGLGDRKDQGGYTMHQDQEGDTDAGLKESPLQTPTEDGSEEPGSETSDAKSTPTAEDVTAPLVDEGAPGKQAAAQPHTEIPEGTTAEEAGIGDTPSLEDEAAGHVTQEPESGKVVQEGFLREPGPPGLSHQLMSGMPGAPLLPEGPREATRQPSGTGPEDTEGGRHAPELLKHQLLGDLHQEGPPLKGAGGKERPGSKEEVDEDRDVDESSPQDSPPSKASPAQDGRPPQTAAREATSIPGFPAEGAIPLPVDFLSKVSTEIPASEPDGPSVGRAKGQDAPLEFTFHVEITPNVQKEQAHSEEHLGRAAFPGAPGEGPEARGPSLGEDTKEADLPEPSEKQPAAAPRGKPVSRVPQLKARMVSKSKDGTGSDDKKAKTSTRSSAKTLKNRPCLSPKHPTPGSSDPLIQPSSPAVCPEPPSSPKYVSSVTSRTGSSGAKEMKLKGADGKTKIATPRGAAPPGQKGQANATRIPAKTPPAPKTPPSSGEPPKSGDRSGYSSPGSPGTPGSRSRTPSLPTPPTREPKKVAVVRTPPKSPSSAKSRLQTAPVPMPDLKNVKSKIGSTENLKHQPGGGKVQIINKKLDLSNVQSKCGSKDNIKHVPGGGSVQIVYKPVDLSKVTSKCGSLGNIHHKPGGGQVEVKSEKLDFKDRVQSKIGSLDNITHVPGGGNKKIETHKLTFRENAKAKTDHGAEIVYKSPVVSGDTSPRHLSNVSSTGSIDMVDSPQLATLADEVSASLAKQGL

Mus musculus [7] = species: Mus musculus; test: %Compound removed from ddY mouse brain after 30 mins; assay type: ADME, organism-based; details: in vivo, 0.5 h
[8] = Partition coefficient, log P at pH 7.4; assay type: physicochemical; details: octanol/water
Mus musculus [9] = test: Ratio for drug uptake in iv dosed ddY mouse brain after 2 mins to after 30 mins; assay type: ADME, organism-based; details: in vivo

T1 sequence (P05067 whole entry): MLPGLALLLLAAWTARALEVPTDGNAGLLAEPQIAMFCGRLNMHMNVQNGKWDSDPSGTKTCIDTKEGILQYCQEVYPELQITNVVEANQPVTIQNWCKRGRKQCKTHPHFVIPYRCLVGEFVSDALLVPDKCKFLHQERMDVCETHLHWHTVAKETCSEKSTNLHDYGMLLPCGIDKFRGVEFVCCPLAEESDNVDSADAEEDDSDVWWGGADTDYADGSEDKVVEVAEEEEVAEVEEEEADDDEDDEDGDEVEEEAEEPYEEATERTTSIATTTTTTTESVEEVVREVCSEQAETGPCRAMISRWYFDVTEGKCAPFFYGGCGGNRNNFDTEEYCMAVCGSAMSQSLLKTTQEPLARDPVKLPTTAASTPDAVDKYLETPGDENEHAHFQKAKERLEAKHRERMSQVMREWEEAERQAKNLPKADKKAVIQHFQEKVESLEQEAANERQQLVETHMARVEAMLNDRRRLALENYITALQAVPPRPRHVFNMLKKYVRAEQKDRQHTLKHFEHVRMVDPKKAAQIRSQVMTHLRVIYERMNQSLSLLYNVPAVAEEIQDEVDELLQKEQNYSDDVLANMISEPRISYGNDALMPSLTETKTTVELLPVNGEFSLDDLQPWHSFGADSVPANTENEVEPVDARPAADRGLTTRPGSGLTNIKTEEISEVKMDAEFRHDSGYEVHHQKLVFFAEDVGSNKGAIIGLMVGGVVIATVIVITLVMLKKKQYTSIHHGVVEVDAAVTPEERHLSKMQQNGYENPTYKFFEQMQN

SMILES: COc1ccc2oc(-c3ccc(N)cc3)cc2c1
- Ki [1]: 2.3 nM

SMILES: COc1ccc2oc(-c3ccc(N(C)C)cc3)cc2c1
- Ki [1]: 12 nM

SMILES: CNc1ccc(-c2cc3cc(OC)ccc3o2)cc1
- Ki [1]: 1.3 nM

SMILES: CNc1ccc(-c2cc3cc(O)ccc3o2)cc1
- Activity [2]: Active
- Activity [3]: Active
- Activity [4]: Active
- Activity [5]: Active
- Ki [1]: 0.7 nM
- Activity [6]: Active

SMILES: CN(C)c1ccc(-c2cc3cc(O)ccc3o2)cc1
- Ki [1]: 2.8 nM

SMILES: Nc1ccc(-c2cc3cc(O)ccc3o2)cc1
- Ki [1]: 11.5 nM

SMILES: [11CH3]Nc1ccc(-c2cc3cc(O)ccc3o2)cc1
- washout (Mus musculus [7]): 90%
- logD [8]: 2.36
- Ratio (Mus musculus [9]): 0.07
